According to ChEMBL document CHEMBL1165950, “Design and synthesis of new potent anticancer pyrazoles with high FLT3 kinase inhibitory selectivity” (Bioorg Med Chem, 2010):

Experiments:
Type in all cases: functional
Conditions in all cases: read-out: Activity
SF-268 = assay: Cytotoxicity against human SF268 cells assessed as cell growth at 10 uM
Summary of the method: (§1)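 NCI-60 screen: cells grown in RPMI 1640 with 5% FBS and 2 mM L-glutamine, plated at 5000–40,000 cells/well according to doubling time, and preincubated 24 h at 37 °C, 5% CO2. The single 10 µM dose (DMSO stock) was added, then incubated 48 h. Cells were TCA-fixed and stained with 0.4% SRB, read at 515 nm, and growth % calculated against time-zero and control plates.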

K562 = assay: Cytotoxicity against human K562 cells assessed as cell growth at 10 uM
Summary of the method: (§2)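 Single-dose NCI-60 screen at 10 µM. Cells were grown in RPMI 1640 with 5% FBS and 2 mM L-glutamine, then treated for 48 h at 37 °C. Protein was measured by SRB staining with absorbance at 515 nm. Percentage growth was recorded, and inhibition percentage was calculated as 100 minus growth percentage.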

SF-295 = assay: Cytotoxicity against human SF295 cells assessed as cell growth at 10 uM; summary of the method: as §1
DU-145 = assay: Cytotoxicity against human DU145 cells assessed as cell growth at 10 uM; summary of the method: as §2
LOX IMVI = assay: Cytotoxicity against human LOXIMVI cells assessed as cell growth at 10 uM; summary of the method: as §1
HOP-92 = assay: Cytotoxicity against human HOP92 cells assessed as cell growth at 10 uM; summary of the method: as §2
TK-10 = assay: Cytotoxicity against human TK10 cells assessed as cell growth at 10 uM; summary of the method: as §1
OVCAR-5 = assay: Cytotoxicity against human OVCAR5 cells assessed as cell growth at 10 uM; summary of the method: as §1
UO-31 = assay: Cytotoxicity against human UO31 cells assessed as cell growth at 10 uM; summary of the method: as §1
786-0 = assay: Cytotoxicity against human 786-0 cells assessed as cell growth at 10 uM; summary of the method: as §2
HT-29 = assay: Cytotoxicity against human HT-29 cells assessed as cell growth at 10 uM; summary of the method: as §2
EKVX = assay: Cytotoxicity against human EKVX cells assessed as cell growth at 10 uM; summary of the method: as §2
ACHN = assay: Cytotoxicity against human ACHN cells assessed as cell growth at 10 uM; summary of the method: as §2
CCRF-CEM = assay: Cytotoxicity against human CCRF-CEM cells assessed as cell growth at 10 uM; summary of the method: as §2
SK-MEL-2 = assay: Cytotoxicity against human SK-MEL-2 cells assessed as cell growth at 10 uM; summary of the method: as §1
SNB-19 = assay: Cytotoxicity against human SNB19 cells assessed as cell growth at 10 uM; summary of the method: as §1
HCT-15 = assay: Cytotoxicity against human HCT15 cells assessed as cell growth at 10 uM; summary of the method: as §2
SK-OV-3 = assay: Cytotoxicity against human SKOV3 cells assessed as cell growth at 10 uM; summary of the method: as §1
OVCAR-3 = assay: Cytotoxicity against human OVCAR-3 cells assessed as cell growth at 10 uM; summary of the method: as §1
M14 = assay: Cytotoxicity against human M14 cells assessed as cell growth at 10 uM; summary of the method: as §1
MDA-MB-468 = assay: Cytotoxicity against human MDA-MB-468 cells assessed as cell growth at 10 uM; summary of the method: as §1
A498 = assay: Cytotoxicity against human A498 cells assessed as cell growth at 10 uM; summary of the method: as §2
HOP-62 = assay: Cytotoxicity against human HOP62 cells assessed as cell growth at 10 uM; summary of the method: as §2
IGROV-1 = assay: Cytotoxicity against human IGROV1 cells assessed as cell growth at 10 uM; summary of the method: as §2
RXF 393 = assay: Cytotoxicity against human RXF393 cells assessed as cell growth at 10 uM; summary of the method: as §1
Malme-3M = assay: Cytotoxicity against human MALME-3M cells assessed as cell growth at 10 uM; summary of the method: as §1
COLO 205 = assay: Cytotoxicity against human COLO205 cells assessed as cell growth at 10 uM; summary of the method: as §2
UACC-257 = assay: Cytotoxicity against human UACC257 cells assessed as cell growth at 10 uM; summary of the method: as §1
NCI-H23 = assay: Cytotoxicity against human NCI-H23 cells assessed as cell growth at 10 uM; summary of the method: as §1
A549 = assay: Cytotoxicity against human A549 cells assessed as cell growth at 10 uM; summary of the method: as §2
HCT-116 = assay: Cytotoxicity against human HCT116 cells assessed as cell growth at 10 uM; summary of the method: as §2

Cc1cc(O)cc(-c2nn(CC#N)cc2-c2ccnc(-c3ccccc3)c2)c1
growth at 10 µM (SF-268): 99.6%
growth at 10 µM (K562): 71.5%
growth at 10 µM (SF-295): 99.2%
growth at 10 µM (DU-145): 103%
growth at 10 µM (LOX IMVI): 95.6%
growth at 10 µM (HOP-92): 57.3%
growth at 10 µM (TK-10): 84.2%
growth at 10 µM (OVCAR-5): 93.2%
growth at 10 µM (UO-31): 64.5%
growth at 10 µM (786-0): 67%
growth at 10 µM (HT-29): 61.9%
growth at 10 µM (EKVX): 101%
growth at 10 µM (ACHN): 74.4%
growth at 10 µM (CCRF-CEM): 85.8%
growth at 10 µM (SK-MEL-2): 86.1%
growth at 10 µM (SNB-19): 87%
growth at 10 µM (HCT-15): 54%
growth at 10 µM (SK-OV-3): 84.6%
growth at 10 µM (OVCAR-3): 107%
growth at 10 µM (M14): 81.3%
growth at 10 µM (MDA-MB-468): 61.8%
growth at 10 µM (A498): 84.3%
growth at 10 µM (HOP-62): 92.7%
growth at 10 µM (IGROV-1): 72%
growth at 10 µM (RXF 393): 151%
growth at 10 µM (Malme-3M): 133%
growth at 10 µM (COLO 205): 108%
growth at 10 µM (UACC-257): 95.6%
growth at 10 µM (NCI-H23): 93.5%
growth at 10 µM (A549): 85.5%
growth at 10 µM (HCT-116): 59.1%
